Results gathered from unrelated publications.
Lines come from different studies, so protocols differ.
ABL1 F317I phosphorylated: Tyrosine-protein kinase ABL1, phosphorylated (ABL1, Homo sapiens, UniProt P00519, F317I)
ABL1 Y253F phosphorylated: Tyrosine-protein kinase ABL1, phosphorylated (ABL1, Homo sapiens, UniProt P00519, Y253F)
ABL1 phosphorylated: Tyrosine-protein kinase ABL1, phosphorylated (ABL1, Homo sapiens, UniProt P00519)
ABL1 non-phosphorylated: Tyrosine-protein kinase ABL1, non-phosphorylated (ABL1, Homo sapiens, UniProt P00519)
ABL1 H396P non-phosphorylated: Tyrosine-protein kinase ABL1, non-phosphorylated (ABL1, Homo sapiens, UniProt P00519, H396P)

Structure (SMILES)	target	effect on	method	tested at	remaining binding
C[C@H](c1ccc(F)cc1)N(Cc1cccc(C(=O)O)c1)C(=O)c1cnc2ccccc2c1	Tyrosine-protein kinase ABL1, phosphorylated (ABL1, Homo sapiens, UniProt P00519, F317L)	cell-free assay	competition with immobilised ligand	1 µM	99%
COc1ccnn2ncc(-c3ccnc(N(C)C)n3)c12	Tyrosine-protein kinase ABL1 (ABL1, Homo sapiens, UniProt P00519, H396P)	binding		1 µM	100%
c1cncc(-c2cccc(Nc3nccc(NC4CCCCC4)n3)c2)c1	ABL1 F317I phosphorylated	binding	competition with immobilised ligand	10 µM	100%
O=C(c1ccc(Nc2ncc(Cl)c(-c3cc4ccccc4s3)n2)cc1)N1CCC(N2CCCC2)CC1	Tyrosine-protein kinase ABL1, non-phosphorylated (ABL1, Homo sapiens, UniProt P00519, F317I)	binding	competition with immobilised ligand	1 µM	74%
CN(C)c1nccc(-c2cnc3ncccn23)n1	Tyrosine-protein kinase ABL1 (ABL1, Homo sapiens, UniProt P00519, Y253F)	binding		1 µM	41%
O=C(NCCCN1CCOCC1)c1ccc(Nc2nccc(-c3cc4ccccc4s3)n2)cc1	ABL1 Y253F phosphorylated	binding	competition with immobilised ligand	1 µM	44%
COc1cnc(Nc2cccc(S(N)(=O)=O)c2)nc1N1CCN(c2ccccc2)CC1	ABL1 F317I phosphorylated	binding	competition with immobilised ligand	1 µM	98%
CN(CCCC(F)(F)F)c1nccc(-c2cnn3ncccc23)n1	Tyrosine-protein kinase ABL1 (ABL1, Homo sapiens, UniProt P00519, Q252H)	binding		1 µM	100%
Cc1nc(N2CC[C@@H](O)C2)ncc1-c1cc(C(F)(F)F)cc2[nH]ncc12	ABL1 phosphorylated	binding	competition with immobilised ligand	1 µM	61%
N[C@@H]1CCN(c2nccc(-c3cnn4ncccc34)n2)C1	ABL1 non-phosphorylated	binding	competition with immobilised ligand	1 µM	100%
Cc1cnc(Nc2ccc(C(=O)N3CCC(N4CCCC4)CC3)cc2)nc1-c1cc2ccccc2s1	Tyrosine-protein kinase ABL1, phosphorylated (ABL1, Homo sapiens, UniProt P00519, T315I)	binding	competition with immobilised ligand	1 µM	2.1%
CC1=C(C#N)C(c2ccc3c(c2)c(NC(=O)c2ccccc2C)nn3C)C(C#N)=C(C)N1	ABL1 H396P non-phosphorylated	cell-free assay	competition with immobilised ligand	1 µM	100%
O=C(c1ccc(Nc2nccc(-c3cc4ccccc4s3)n2)cc1)N1CCC(N2CCCC2)CC1	Tyrosine-protein kinase ABL1, non-phosphorylated (ABL1, Homo sapiens, UniProt P00519, T315I)	binding	competition with immobilised ligand	1 µM	2%
O=C(Nc1cccnn1)N1CC(C/C=C/c2cncc(Oc3ccc(C(F)(F)F)cn3)n2)C1	ABL1 phosphorylated	cell-free assay	competition with immobilised ligand	1 µM	82%
Nc1ncc2c(n1)-c1c([nH]c3ccc(C#CC4CC4)cc13)CCCC2	ABL1 H396P non-phosphorylated	binding	competition with immobilised ligand	1 µM	93%
O=C(NCc1ncc(C(F)(F)F)cc1Cl)c1ccc2c(c1)C1(CCS(=O)(=O)CC1)[C@@H](C1CC1)N2S(=O)(=O)c1ccc(F)cc1	Tyrosine-protein kinase ABL1, non-phosphorylated (ABL1, Homo sapiens, UniProt P00519, Q252H)	cell-free assay	competition with immobilised ligand	1 µM	100%
COc1cnc(Nc2cccc(S(N)(=O)=O)c2)nc1N1CCN(c2ccccc2)C(=O)C1	ABL1 Y253F phosphorylated	binding	competition with immobilised ligand	1 µM	82%
CO[C@H]1CC[C@H](CNc2ccc(S(=O)(=O)NC(=O)c3ccc(N4CCN(CC5=C(c6ccc(Cl)cc6)CC(C)(C)CC5)CC4)cc3Oc3cnc4[nH]ccc4c3)cc2[N+](=O)[O-])CC1	ABL1 non-phosphorylated	cell-free assay	competition with immobilised ligand	1 µM	71%
O=C(Nc1c[nH]nc1C(=O)NC1CCNCC1)c1cc(F)cc(F)c1	ABL1 H396P non-phosphorylated	binding	competition with immobilised ligand	1 µM	90%
O=C(N[C@H]1CCCCC/C=C\C2C[C@@]2(C(=O)O)NC(=O)[C@@H]2C[C@@H](Oc3ccncc3)CN2C1=O)OC1CCCC1 (stereo partly drawn)	Tyrosine-protein kinase ABL1, phosphorylated (ABL1, Homo sapiens, UniProt P00519, M351T)	binding	competition with immobilised ligand	1 µM	89%
C=CC(=O)N1CCC(C(=O)NCC(=O)N2CCN(c3nc(-c4cnc(N)nc4C(F)F)nc(N4CCOCC4)n3)CC2)CC1	ABL1 H396P non-phosphorylated	binding	competition with immobilised ligand	1 µM	94%
